Data: ChEMBL document CHEMBL1795269, “Novel (E)-5-styryl-2,2'-bithiophene derivatives as ligands for β-amyloid plaques” (Eur J Med Chem, 2011)
Active and inactive are the calls of the source. The rule behind the calls is not given here.

How the values were obtained:
[1] = Displacement of [125I]-TZDM from amyloid beta 1 to 42 after 2 hrs by gamma counting
How it was run: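 Aβ1-42 aggregated at 0.25 mg/mL in pH 7.4 buffer (10 mM sodium phosphate, 1 mM EDTA), 37 °C for 42 h with shaking. Fibrils (28 nM final) mixed with [125I]TZDM and inhibitor (10^-5 to 10^-10 M in EtOH) in PBS (0.2 M, pH 7.4). Incubated 2 h at 37 °C; nonspecific binding taken with 100 nM TZDM. Bound and free separated by vacuum filtration through glass fibre filters, washed with cold PBS containing 10% ethanol, then counted; Ki reported.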

Mus musculus = species: Mus musculus; assay: Binding affinity to amyloid beta in APP/PS1 transgenic C57 mouse brain cortex at 5 uCi/100 uL after 30 mins by autoradiography; assay type: tissue-based; details: tested as the 125I-labelled form
How it was run: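 Deparaffinized transgenic mouse brain sections incubated 30 min at room temperature with [125I]-labelled tracer (5 μCi/100 μL). Washed with saturated Li2CO3 in 40% EtOH for 3 min, then 40% EtOH for 3 min, then rinsed 30 s in water. Plaques checked afterwards by thioflavin-S (1 μM) fluorescence staining of the same sections.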

| Structure (SMILES) | Ki [1] [nM] | inhibition [1] | Activity (Mus musculus) |
| --- | --- | --- | --- |
| Clc1ccc(/C=C/c2ccc(-c3cccs3)s2)cc1 | 0.74 | Dose-dependent effect | – |
| Brc1ccc(/C=C/c2ccc(-c3ccc(Br)s3)s2)cc1 | 0.22 | Dose-dependent effect | – |
| C(=C\c1ccc(-c2cccs2)s1)/c1ccccc1 | 4.78 | Dose-dependent effect | – |
| CC(C)(C)c1ccc(/C=C/c2ccc(-c3ccc(Br)s3)s2)cc1 | 0.95 | Dose-dependent effect | – |
| Ic1ccc(/C=C/c2ccc(-c3cccs3)s2)cc1 | 0.92 | Dose-dependent effect | Active |

The remaining lines, values ahead:

| Ki [1] [nM] | inhibition [1] | Activity (Mus musculus) | Structure (SMILES) |
| --- | --- | --- | --- |
| 0.51 | Dose-dependent effect | – | Brc1ccc(-c2ccc(/C=C/c3ccc(I)cc3)s2)s1 |
| 0.55 | Dose-dependent effect | – | Fc1ccc(/C=C/c2ccc(-c3ccc(I)s3)s2)cc1 |
| 1.1 | Dose-dependent effect | – | Clc1ccc(/C=C/c2ccc(-c3ccc(I)s3)s2)cc1 |
